Measured values: PMC5609517 (Chemical Science, 2017)

Legend:
[1] = tested on: MDCK cells; assay: Imaging of carbon monoxide in living cells with fluorescent probe COP-1; format: cell-based, Canine; details: 10 μM, at 8 and 37 °C, against respective iCORM (50 μM)
Outline: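 MDCK cells exposed at 37 °C and at 8 °C to test compound (10 μM) or to its CO-depleted product (iCORM, 50 μM) as comparator. Intracellular CO was detected with the CO-selective fluorescent probe COP-1, read as intracellular fluorescence.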

[2] = format: physicochemical; details: solutions in aqueous media at pH < 7, prolonged periods (>1 week)

CC12C(=O)C(C)(C(c3ccccc3)=C1c1ccccc1)C1(Br)C(=O)N(CCNCCN)C(=O)C21.O=C(O)C(F)(F)F.O=C(O)C(F)(F)F (centres unmarked) [oCOm-23]
CO delivery to cells / increased intracellular CO levels (COP-1) [1]: confirmed | formation of the corresponding iCORM [2]: no sign of the formation
